Data as given in ChEMBL document CHEMBL4028850, “Identification and Optimization of Pyrrolo[3,2-d]pyrimidine Toll-like Receptor 7 (TLR7) Selective Agonists for the Treatment of Hepatitis B” (J Med Chem, 2017).

Experiments:
[1] = Cmax in cynomolgus monkey at 3 mg/kg administered via oral gavage measured up to 72 hrs post dose; format: ADME, organism-based, Macaca fascicularis; design: dose 3 mg/kg, route oral; settings: in vivo
[2] = Cmax in C57Bl/6 mouse liver at 1 mg/kg, po measured after 0.5 hrs by LC-MS analysis; format: ADME, organism-based; design: dose 1 mg/kg, route oral
Outline: (§1)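 Female fasted C57Bl/6 mice, nine per dose, got a single oral dose of 0.3, 1, 3 or 10 mg/kg. Blood was drawn at 0.5 h. Three mice per group were sacrificed at 1, 2 or 4 h for plasma and liver compound levels by LC-MS, and mean maximum levels are reported.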

[3] = test system: MDR1; assay: Apparent permeability across apical to basolateral side in MDCK cells expressing human MDR1 at 5 uM by LC-MS/MS analysis; format: ADME, cell-based, Canis lupus familiaris; settings: dog
Outline: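 MDCK cells transfected with human MDR1 were grown as confluent monolayers. 5 µM compound was added apically or basolaterally, with or without the P-gp inhibitor GF120918. Appearance on the opposite side was measured by LC-MS/MS to give Papp; efflux ratio = B→A/A→B without inhibitor.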

[4] = AUC (0 to last) in cynomolgus monkey at 3 mg/kg administered via oral gavage measured up to 72 hrs post dose; format: ADME, organism-based, Macaca fascicularis; design: dose 3 mg/kg, time 0 - last, route oral; settings: in vivo
[5] = Oral bioavailability in cynomolgus monkey at 1 to 10 mg/kg administered via gavage measured up to 72 hrs post dose; format: ADME, organism-based, Macaca fascicularis; settings: in vivo
[6] = Intrinsic clearance in rat hepatocytes assessed per million cells at 1 uM up to 120 mins; format: ADME, cell-based, Hepatocyte; settings: read-out: CLH
[7] = Cmax in C57Bl/6 mouse liver at 0.3 mg/kg, po measured after 0.5 hrs by LC-MS analysis; format: ADME, organism-based; design: dose 0.3 mg/kg, route oral; outline: as §1
[8] = Intrinsic clearance in dog hepatocytes assessed per million cells at 1 uM up to 120 mins; format: ADME, cell-based, Canis lupus familiaris, Hepatocyte; settings: read-out: CLH
[9] = Cmax in C57Bl/6 mouse liver at 3 mg/kg, po measured after 0.5 hrs by LC-MS analysis; format: ADME, organism-based; design: dose 3 mg/kg, route oral; outline: as §1
[10] = Cmax in guinea pig up to […], iv; format: ADME, organism-based, Cavia porcellus; design: dose 4.9 mg/kg, route intravenous; settings: in vivo
[11] = Plasma concentration in dog at 1 mg/kg, po measured after 4 hrs post dose; format: ADME, organism-based, Canis lupus familiaris
[12] = Intrinsic clearance in cynomolgus monkey liver microsomes at 1 uM after 60 mins; format: ADME, Macaca fascicularis, microsome; settings: read-out: CLH
[13] = Intrinsic clearance in mouse hepatocytes assessed per million cells at 1 uM up to 120 mins; format: ADME, cell-based, Hepatocyte; settings: read-out: CLH
[14] = Cmax in C57Bl/6 mouse plasma at 0.3 mg/kg, po measured after 0.5 hrs by LC-MS analysis; format: ADME, organism-based; design: dose 0.3 mg/kg, route oral; outline: as §1
[15] = Tmax in cynomolgus monkey at 1 mg/kg administered via oral gavage measured up to 72 hrs post dose; format: ADME, organism-based, Macaca fascicularis; settings: in vivo
Outline: (§2)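 Cynomolgus monkeys (five per dose) given single oral gavage doses of 1, 3 or 10 mg/kg; dose levels in different animals, staggered by 3 days. Blood sampled pre-dose and at 0.25, 0.5, 1, 2, 4, 8, 24, 48 and 72 h for plasma compound levels, cytokines (ELISA or Luminex) and gene expression (microarray); clinical signs, body weight and temperature monitored.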

[16] = Tmax in C57Bl/6 mouse plasma at 0.3 to 10 mg/kg, po by LC-MS analysis; format: ADME, organism-based
Outline: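 Healthy fasted female C57Bl/6 mice, groups of 9, single oral dose 0.3, 1, 3 or 10 mg/kg. Blood at 0.5 h; three mice per group killed at 1, 2 or 4 h for plasma and liver compound (LC-MS) and ISG expression by RT-qPCR as fold change versus vehicle.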

[17] = Intrinsic clearance in cynomolgus monkey hepatocytes assessed per million cells at 1 uM up to 120 mins; format: ADME, cell-based, Macaca fascicularis, Hepatocyte; settings: read-out: CLH
[18] = Tmax in dog at 1 mg/kg, po; format: ADME, organism-based, Canis lupus familiaris; settings: in vivo
[19] = Activation of NFkappaB (unknown origin) expressed in HEK293 cells after 6 hrs luciferase reporter gene assay; format: cell-based; settings: human
Outline: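 HEK293 cells were transfected with the NFκB-luciferase reporter alone, with no TLR vector, to detect direct NFκB activation.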

[20] = Cmax in Sprague-Dawley rat at […], iv or 10 mg/kg, po measured after 1 hr post dose; format: ADME, organism-based; settings: in vivo
[21] = Cmax in C57Bl/6 mouse plasma at 3 mg/kg, po measured after 0.5 hrs by LC-MS analysis; format: ADME, organism-based; design: dose 3 mg/kg, route oral; outline: as §1
[22] = Intrinsic clearance in rat liver microsomes at 1 uM after 60 mins; format: ADME, microsome; settings: read-out: CLH
[23] = Intrinsic clearance in human liver microsomes at 1 uM after 60 mins; format: ADME, microsome; settings: read-out: CLH
[24] = Tmax in cynomolgus monkey at 1 to 10 mg/kg administered via oral gavage measured up to 72 hrs post dose; format: ADME, organism-based, Macaca fascicularis; settings: in vivo; outline: as §2
[25] = Cmax in cynomolgus monkey at 10 mg/kg administered via oral gavage measured up to 72 hrs post dose; format: ADME, organism-based, Macaca fascicularis; design: dose 10 mg/kg, route oral; settings: in vivo
[26] = Intrinsic clearance in mouse liver microsomes at 1 uM after 60 mins; format: ADME, microsome; settings: read-out: CLH
[27] = Intrinsic clearance in human hepatocytes assessed per million cells at 1 uM up to 120 mins; format: ADME, cell-based, Hepatocyte; settings: read-out: CLH
[28] = test system: Rattus norvegicus; assay: Drug level in Sprague-Dawley rat systemic circulation at […], iv or 10 mg/kg, po; format: ADME, organism-based; settings: in vivo, BLD = below limit of detection
[29] = Cmax in cynomolgus monkey at 1 mg/kg administered via oral gavage measured up to 72 hrs post dose; format: ADME, organism-based, Macaca fascicularis; design: dose 1 mg/kg, route oral; settings: in vivo
[30] = Tmax in cynomolgus monkey at 10 mg/kg administered via oral gavage measured up to 72 hrs post dose; format: ADME, organism-based, Macaca fascicularis; settings: in vivo; outline: as §2
[31] = Ratio of drug uptake in liver to plasma in C57Bl/6 mouse at 0.3 to 10 mg/kg, po by LC-MS analysis; format: ADME, organism-based
Outline: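 Healthy fasted female C57Bl/6 mice, 9 per dose group, given a single oral dose of 0.3, 1, 3 or 10 mg/kg. Blood taken at 0.5 h. At 1, 2 or 4 h, three mice per group were sacrificed and plasma and liver compound levels were measured by LC-MS.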

[32] = Cmax in C57Bl/6 mouse plasma at 10 mg/kg, po measured after 0.5 hrs by LC-MS analysis; format: ADME, organism-based; design: dose 10 mg/kg, route oral; outline: as §1
[33] = Cmax in C57Bl/6 mouse liver at 10 mg/kg, po measured after 0.5 hrs by LC-MS analysis; format: ADME, organism-based; design: dose 10 mg/kg, route oral; outline: as §1
[34] = Intrinsic clearance in dog liver microsomes at 1 uM after 60 mins; format: ADME, Canis lupus familiaris, microsome; settings: read-out: CLH
[35] = Cmax in C57Bl/6 mouse plasma at 1 mg/kg, po measured after 0.5 hrs by LC-MS analysis; format: ADME, organism-based; design: dose 1 mg/kg, route oral; outline: as §1
[36] = Tmax in cynomolgus monkey at 3 mg/kg administered via oral gavage measured up to 72 hrs post dose; format: ADME, organism-based, Macaca fascicularis; settings: in vivo; outline: as §2
[37] = AUC (0 to last) in cynomolgus monkey at 10 mg/kg administered via oral gavage measured up to 72 hrs post dose; format: ADME, organism-based, Macaca fascicularis; design: dose 10 mg/kg, route oral, time 0 - last; settings: in vivo
[38] = Cmax in dog at 1 mg/kg, po; format: ADME, organism-based, Canis lupus familiaris; design: dose 1 mg/kg, route oral; settings: in vivo
[39] = test system: Liver; assay: Drug level in Sprague-Dawley rat liver at […], iv or 10 mg/kg, po; format: ADME, organism-based; settings: in vivo, BLD = below limit of detection

Cc1cc(COc2nc(N)nc3ccn(Cc4ccccn4)c23)no1
Cmax [1]: 11.2 ng/mL | Cmax [2]: 6.3 ng/g | Papp A→B at 5 µM [3]: 41 ×10⁻⁶ cm/s | AUC(0-t) at 72 h [4]: 26.7 ng·h/mL | bioavailability [5]: < 1% | hepatocyte CLint at 1 µM [6]: > 277 µL/min/1e6 cells | Cmax [7]: 6.8 ng/g | hepatocyte CLint at 1 µM [8]: 7 µL/min/1e6 cells | Cmax [9]: 23 ng/g | Cmax [10]: 9700 ng/mL | concentration at 4 h [11]: 10 ng/mL | microsomal CLint at 1 µM [12]: 87 µL/min/mg | hepatocyte CLint at 1 µM [13]: 19 µL/min/1e6 cells | Cmax [14]: 3.7 ng/mL | Tmax [15]: 60 to 120 min | Tmax [16]: 30 to 60 min | hepatocyte CLint at 1 µM [17]: 80 µL/min/1e6 cells | Tmax [18]: 30 min | MEC [19]: > 25 µM | Cmax [20]: 314 ng/mL | Cmax [21]: 2.8 ng/mL | microsomal CLint at 1 µM [22]: > 346 µL/min/mg | microsomal CLint at 1 µM [23]: 25 µL/min/mg | Tmax [24]: 15 to 120 min | Cmax [25]: 23.4 ng/mL | microsomal CLint at 1 µM [26]: 55 µL/min/mg | hepatocyte CLint at 1 µM [27]: 6 µL/min/1e6 cells | Drug uptake [28]: Bld | Cmax [29]: 4.12 ng/mL | Tmax [30]: 30 to 120 min | Kp [31]: 2 | Cmax [32]: 72.9 ng/mL | Cmax [33]: 152 ng/g | microsomal CLint at 1 µM [34]: 44 µL/min/mg | Cmax [35]: 7.1 ng/mL | Tmax [36]: 30 to 120 min | AUC(0-t) at 72 h [37]: 57.5 ng·h/mL | Cmax [38]: 125 ng/mL | Drug uptake [39]: Bld
